Test results from ChEMBL document CHEMBL1128343, “Synthesis, properties, and pharmacokinetic studies of N2-phenylguanine derivatives as inhibitors of herpes simplex virus thymidine kinases” (J Med Chem, 1995).
pIC50: −log10 of the molar value.

Key:
Thymidine kinase [1] = biological target: T1, Thymidine kinase (Human alphaherpesvirus 1, UniProt Q9QNF7); assay: Inhibition of HSV-1 thymidine kinase, 1 uM [3H]thymidine and ATP as phosphate donor
T1 sequence (Q9QNF7 whole entry): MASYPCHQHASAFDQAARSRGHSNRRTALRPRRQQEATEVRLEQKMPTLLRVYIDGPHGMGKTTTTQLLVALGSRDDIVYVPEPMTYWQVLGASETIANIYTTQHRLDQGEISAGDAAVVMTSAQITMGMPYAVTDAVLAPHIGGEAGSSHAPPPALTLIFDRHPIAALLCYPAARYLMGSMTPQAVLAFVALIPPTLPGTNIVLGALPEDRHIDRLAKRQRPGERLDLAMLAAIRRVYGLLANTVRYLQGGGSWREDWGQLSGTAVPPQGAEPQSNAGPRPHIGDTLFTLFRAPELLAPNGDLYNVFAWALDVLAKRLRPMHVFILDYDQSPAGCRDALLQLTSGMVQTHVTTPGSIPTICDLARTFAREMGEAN

Thymidine kinase [2] = biological target: T2, Thymidine kinase (Human herpesvirus 2, UniProt Q6L709); assay: Inhibition of HSV-2 thymidine kinase, 2 uM [3H]thymidine and ATP as phosphate donor; parameters: species or system Human alphaherpesvirus 2
T2 sequence (Q6L709 whole entry): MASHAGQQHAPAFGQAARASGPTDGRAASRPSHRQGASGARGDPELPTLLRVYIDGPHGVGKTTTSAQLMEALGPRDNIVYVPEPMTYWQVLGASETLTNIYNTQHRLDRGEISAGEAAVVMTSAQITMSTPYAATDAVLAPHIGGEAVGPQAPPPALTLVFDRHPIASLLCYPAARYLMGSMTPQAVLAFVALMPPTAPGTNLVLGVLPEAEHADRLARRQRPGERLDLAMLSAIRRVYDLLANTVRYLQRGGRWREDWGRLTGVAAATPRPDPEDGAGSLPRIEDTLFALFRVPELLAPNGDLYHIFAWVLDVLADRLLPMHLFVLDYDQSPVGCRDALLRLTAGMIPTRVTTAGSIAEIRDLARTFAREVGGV
In short: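 TK purified by affinity column from HSV2-infected HeLa cells. Activity measured by DE-81 filter binding as phosphorylation of limiting 2 µM [3H]TdR with ATP as phosphate donor. Inhibitors were diluted from DMSO stocks, with matching DMSO in controls.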

Mus musculus [3] = assay: Plasma concentration at time-0 was measured in mice at 100 mg/kg after intraperitoneal administration with 90% DMSO as vehicle; type: ADME, organism-based; parameters: dose 100 mg/kg, route intraperitoneal; details: in vivo, ip, read-out: Co
In short: (§1)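 Male CD-1 mice (~25 g) received 100 mg/kg ip as a solution in saline pH 11.4 or 90% DMSO. Plasma was collected at intervals after decapitation, diluted 10-fold and stored at −21 °C. Drug was measured by C8 reverse-phase HPLC with UV at 275 nm against spiked-plasma standards (0.11–56 µM). C0 and ke came from least-squares regression of the terminal log-linear phase; t1/2 = ln2/ke.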

Mus musculus [4] = assay: Plasma concentration at time-0 was measured in mice at 40 mg/kg after intravenous administration with 90% DMSO as vehicle; type: ADME, organism-based; parameters: dose 40 mg/kg, route intravenous; details: in vivo, read-out: Co
In short: (§2)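 Male CD-1 mice (~25 g) received 40 mg/kg iv via the tail vein, dissolved at 10 mg/mL in saline pH 11.4 or 90% aqueous DMSO. Blood was taken at intervals after decapitation, and plasma was diluted 10-fold. Drug was quantified by C8 reverse-phase HPLC with UV at 275 nm. C0 and ke came from a log-linear fit of all points; t1/2 = ln2/ke and Vd = dose/C0.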

[5] = Half life in mice plasma was determined at 40 mg/kg after intravenous administration with 90% DMSO as vehicle; type: ADME, organism-based; parameters: dose 40 mg/kg, route intravenous; details: mouse; in short: as §2
[6] = Volume of distribution in mice plasma was determined at 40 mg/kg after intravenous administration with 90% DMSO as vehicle; type: ADME, organism-based; parameters: dose 40 mg/kg, route intravenous; details: mouse; in short: as §2
Mus musculus [7] = assay: Plasma concentration at time-0 was measured in mice at 100 mg/kg after intraperitoneal administration with saline(pH=11.4) as vehicle; type: ADME, organism-based; parameters: dose 100 mg/kg, route intraperitoneal; details: in vivo, ip, pH 11.4, 100 mg/kg, read-out: Co; in short: as §1
[8] = Half life in mice plasma was determined at 40 mg/kg after intravenous administration with saline(pH=11.4) as vehicle; type: ADME, organism-based; parameters: dose 40 mg/kg, route intravenous; details: mouse; in short: as §2
[9] = Volume of distribution in mice plasma was determined at 40 mg/kg after intravenous administration with saline(pH=11.4) as vehicle; type: ADME, organism-based; parameters: dose 40 mg/kg, route intravenous; details: mouse; in short: as §2
[10] = Half life in mice plasma was determined at 100 mg/kg after intraperitoneal administration with saline(pH=11.4) as vehicle; type: ADME, organism-based; parameters: dose 100 mg/kg, route intraperitoneal; details: mouse, ip; in short: as §1
Mus musculus [11] = assay: Plasma concentration at time-0 was measured in mice at 40 mg/kg after intravenous administration with saline(pH=11.4) as vehicle; type: ADME, organism-based; parameters: dose 40 mg/kg, route intravenous; details: in vivo, pH 11.4, 40 mg/kg, read-out: Co; in short: as §2
[12] = Half life in mice plasma was determined at 100 mg/kg after intraperitoneal administration with 90% DMSO as vehicle; details: mouse, ip
Mus musculus [13] = assay: Plasma concentration at time-0 was measured in mice at 100 mg/kg after intraperitoneal administration with 90% DMSO as vehicle; details: in vivo, ip, read-out: Co

SMILES: O=c1[nH]c(Nc2cccc(CC(F)(F)F)c2)nc2nc[nH]c12
- pIC50 (Thymidine kinase [1]): 6.35
- pIC50 (Thymidine kinase [2]): 6.00

SMILES: O=c1[nH]c(Nc2ccccc2)nc2c1ncn2CCCCO
- concentration (Mus musculus [3]): 30.5 µM
- concentration (Mus musculus [4]): 49.5 µM
- half-life [5]: 14 min
- Vd [6]: 2.7 L/kg

SMILES: O=c1[nH]c(Nc2ccccc2)nc2c1ncn2CC(O)CO (stereo unspecified)
- pIC50 (Thymidine kinase [1]): 5.77
- pIC50 (Thymidine kinase [2]): 5.46

SMILES: O=c1[nH]c(Nc2cccc(C(F)F)c2)nc2nc[nH]c12
- pIC50 (Thymidine kinase [1]): 5.55
- pIC50 (Thymidine kinase [2]): 5.41

SMILES: O=C1N=C(Nc2ccccc2)N=C2C1N=CN2[C@H]1C[C@H](O)[C@@H](CO)O1 (stereo partly specified)
- concentration (Mus musculus [7]): 11.7 µM
- half-life [8]: 7.5 min
- Vd [9]: 0.4 L/kg
- half-life [10]: 60 min
- concentration (Mus musculus [11]): 174 µM

SMILES: COCCn1cnc2c(=O)[nH]c(Nc3ccccc3)nc21
- pIC50 (Thymidine kinase [1]): 6.21
- pIC50 (Thymidine kinase [2]): 5.57

SMILES: O=C1N=C(Nc2cccc(C(F)(F)F)c2)N=C2C1N=CN2[C@H]1C[C@H](O)[C@@H](CO)O1 (stereo partly specified)
- pIC50 (Thymidine kinase [1]): 5.40
- pIC50 (Thymidine kinase [2]): 5.70

SMILES: O=c1[nH]c(Nc2cccc(C(Cl)C(F)(F)Cl)c2)nc2nc[nH]c12 (stereo unspecified)
- pIC50 (Thymidine kinase [1]): 6.19
- pIC50 (Thymidine kinase [2]): 6.33

SMILES: O=c1[nH]c(Nc2ccccc2)nc2c1ncn2CCO
- half-life [12]: 21 min
- concentration (Mus musculus [4]): 44.7 µM
- concentration (Mus musculus [13]): 100 µM
- half-life [5]: 15 min
- Vd [6]: 3.3 L/kg

SMILES: OCCn1cnc2c(O)nc(Nc3cccc(C(F)(F)F)c3)nc21
- pIC50 (Thymidine kinase [1]): 5.33
- pIC50 (Thymidine kinase [2]): 4.69

SMILES: C=CCn1cnc2c(=O)[nH]c(Nc3ccccc3)nc21
- pIC50 (Thymidine kinase [2]): 6.74

SMILES: O=C(O)Cn1cnc2c(=O)[nH]c(Nc3ccccc3)nc21
- pIC50 (Thymidine kinase [1]): 4.91
- pIC50 (Thymidine kinase [2]): 5.01

SMILES: O=c1[nH]c(Nc2cccc(C(Cl)=C(Cl)Cl)c2)nc2[nH]cnc12
- pIC50 (Thymidine kinase [1]): 4.15
- pIC50 (Thymidine kinase [2]): 4.15

SMILES: O=c1[nH]c(Nc2cccc(C(F)(F)F)c2)nc2nc[nH]c12
- concentration (Mus musculus [7]): 10.2 µM
- half-life [8]: 25 min
- Vd [9]: 3 L/kg
- concentration (Mus musculus [11]): 54.2 µM

SMILES: O=c1[nH]c(Nc2ccccc2)nc2c1ncn2CC(O)CSCCO (stereo unspecified)
- pIC50 (Thymidine kinase [1]): 5.80
- pIC50 (Thymidine kinase [2]): 5.80

SMILES: O=c1[nH]c(Nc2cccc(OC(F)(F)F)c2)nc2nc[nH]c12
- pIC50 (Thymidine kinase [1]): 5.64
- pIC50 (Thymidine kinase [2]): 5.20
